In one assay the test system is U87MG cells. In words: MTT cell proliferation assay. Type of assay: cell-based. To be noted: read-out: Anti-proliferative activity IC50, U87MG.
The next assay deals with U251 xenografts. Kind of assay: U251 xenograft antitumor activity. It is filed as in vivo. To be noted: mice; oral; 30 mg/kg; 21 days. In outline: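 SPF nude mice, 6–8 weeks old, with subcutaneous U251 xenografts; test compound or reference inhibitors given orally at 30 mg/kg, normal saline as vehicle control, analysed at 21 days. Tumor volume, tumor weight and body weight tracked; tumors immunostained for MDM2, P53, P21, pCDK4, pRB and Ki-67, plus TUNEL immunofluorescence, scored as percent positive cells; mean ± SD.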

For the next assay, the system named is T98G cells. Kind of assay: MTT cell proliferation assay. Type of assay: cell-based. To be noted: read-out: Anti-proliferative activity IC50, T98G. For orientation: Tetrazolium assays rely on reduction of a dye to a coloured formazan, in cell work by metabolically active cells.
The test system of another assay is U251 cells. Kind of assay: MTT cell proliferation assay. Type of assay: cell-based. To be noted: read-out: Anti-proliferative activity IC50, U251.
A further assay concerns MDM2 and CDK4. Kind of assay: TR-FRET inhibition at concentrations below 1.0 μmol/L. To be noted: target per compound not stated. Type of assay: biochemical. (In general: In TR-FRET formats the signal depends on donor and acceptor labels being close together.)
The target of a further assay is MDM2 (Homo sapiens, UniProt Q00987). In words: TR-FRET. Type of assay: binding. To be noted: for inhibition at 1 µM: read-out: Inhibition rate at 1.0 μmol/L, MDM2.
MDM2, sequence (Q00987 whole entry): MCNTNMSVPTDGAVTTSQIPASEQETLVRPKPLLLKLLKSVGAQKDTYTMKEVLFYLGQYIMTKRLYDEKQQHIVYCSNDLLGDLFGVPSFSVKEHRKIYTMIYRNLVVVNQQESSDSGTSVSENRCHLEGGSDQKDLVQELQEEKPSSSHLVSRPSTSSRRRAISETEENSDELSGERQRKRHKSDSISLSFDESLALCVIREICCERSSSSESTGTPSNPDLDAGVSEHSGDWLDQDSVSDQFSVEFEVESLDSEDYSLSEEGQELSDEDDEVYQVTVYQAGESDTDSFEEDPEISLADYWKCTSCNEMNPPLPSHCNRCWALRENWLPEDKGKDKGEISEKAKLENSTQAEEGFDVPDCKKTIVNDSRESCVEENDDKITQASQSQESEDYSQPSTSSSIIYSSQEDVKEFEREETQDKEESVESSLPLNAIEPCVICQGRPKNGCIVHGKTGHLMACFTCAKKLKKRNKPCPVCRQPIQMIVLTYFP
[1] abbreviates: 24-h incubation, MTT, mutated P53.

Read-outs that look alike come from different tables or passages of the source.

By IC50 is commonly meant the point on the concentration scale where inhibition reaches its midpoint.

Consider `CC(=O)c1c(C)c2cnc(Nc3ccc(N4CCNCC4)cn3)nc2n(C2CCCC2)c1=O` [Palbociclib, palbociclib, reference compound], for which the IC50 turned out to be 26.4 ± 3.8 µM with U87MG cells (Homo sapiens, U-87 MG, 24 h); 29.5 ± 4.5 µM in the assay on T98G cells (Homo sapiens, T98G, 24 h); 18.9 ± 2.4 µM with U251 cells (Homo sapiens, U-251, 24 h). For the same compound, in the assay on U251 xenografts, the tumor growth result was “potently inhibited tumor growth”.

Consider `COc1ccc(C2=N[C@@H](c3ccc(Cl)cc3)[C@@H](c3ccc(Cl)cc3)N2C(=O)N2CCNC(=O)C2)c(OC(C)C)c1` [Nutlin-3a, nutlin-3a, reference compound], for which the IC50 is 25.3 ± 2.5 µM in the assay with U87MG cells (24-h incubation, MTT, wild-type P53); above 50 µM with T98G cells (setting [1]); above 50 µM in the assay with U251 cells (setting [1]). Besides, the tumor growth entry in the assay with U251 xenografts was “potently inhibited tumor growth”. Besides, the “inhibition at concentrations below 1.0 μmol/L” value in the assay with MDM2 and CDK4 was 40% to 20%.

Regarding `CCOC(=O)[C@H]1Cc2c(cc([N+](=O)[O-])cc2[N+](=O)[O-])[C@@H](O)[C@@]12C(=O)Nc1ccc(Br)cc12` [4g, Ethyl (1′R,3R,3′S)-5-bromo-1′-hydroxy-5′,7′-dinitro-2-oxo-3′,4′-dihydro-1′H-spiro[indoline-3,2′-naphthalene]-3′-carboxylate], the IC50 in the assay on U87MG cells (Homo sapiens, U-87 MG, 24 h) was found to be 4.9 ± 0.5 µM; against MDM2 it was 0.28 ± 0.06 µM; in the assay with T98G cells (Homo sapiens, T98G, 24 h), 9.5 ± 0.7 µM; in the assay with U251 cells (Homo sapiens, U-251, 24 h), 8.6 ± 0.6 µM. Moreover, at MDM2, the inhibition at 1 µM turned out to be 92.3 ± 11.2%.

In the case of `CCOC(=O)[C@H]1Cc2c(cc([N+](=O)[O-])cc2[N+](=O)[O-])[C@H](O)[C@]12C(=O)Nc1ccc(Cl)cc12` [4d′, Ethyl (1′S,3S,3′S)-5-chloro-1′-hydroxy-5′,7′-dinitro-2-oxo-3′,4′-dihydro-1′H-spiro[indoline-3,2′-naphthalene]-3′-carboxylate], the IC50 with U87MG cells (Homo sapiens, U-87 MG, 24 h) is 60.4 µM; on MDM2, 1.8 ± 0.12 µM; with T98G cells (Homo sapiens, T98G, 24 h), above 50 µM; with U251 cells (Homo sapiens, U-251, 24 h), above 50 µM. Moreover, on MDM2, the inhibition at 1 µM was 54.2%.

The record behind these values is article PMC7488488 (Acta Pharmaceutica Sinica. B, 2019).
